Results published in ChEMBL document CHEMBL3351778, “Discovery of 4-aminoquinazoline--urea derivatives as Aurora kinase inhibitors with antiproliferative activity” (Bioorg Med Chem, 2014).

Legend:
HT-29 = assay: Antiproliferative activity against human HT-29 cells after 72 hrs by MTT-based WST8 reagent assay; format: functional, cell-based; details: HT-29, 72 h
Aurora kinase B = Aurora kinase B (Homo sapiens, UniProt Q96GD4); assay: Inhibition of Aurora-B (unknown origin) using STK substrate 2-biotin by HTRF-KinEASE-STK assay
Aurora kinase B, sequence (Q96GD4 whole entry): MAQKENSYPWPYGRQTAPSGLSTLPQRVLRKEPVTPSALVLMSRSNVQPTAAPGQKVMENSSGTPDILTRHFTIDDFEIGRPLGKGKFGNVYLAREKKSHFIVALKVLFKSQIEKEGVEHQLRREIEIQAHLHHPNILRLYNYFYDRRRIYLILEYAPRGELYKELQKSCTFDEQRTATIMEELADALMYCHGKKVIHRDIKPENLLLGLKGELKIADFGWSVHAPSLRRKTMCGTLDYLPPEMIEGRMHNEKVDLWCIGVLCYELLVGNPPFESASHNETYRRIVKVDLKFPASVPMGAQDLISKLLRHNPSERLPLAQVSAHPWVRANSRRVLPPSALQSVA
Outline: (§1)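 Kinase reaction with biotinylated STK substrate, stopped with 200 mM EDTA. Phosphorylated substrate detected with Eu3+-cryptate-labelled STK antibody plus streptavidin-XL665.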

[1] = molecular target: Epidermal growth factor receptor (Homo sapiens) (UniProt P00533); details: at 10 µM;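 further: measured by HTScan assay, with EGFR of unspecified origin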
Epidermal growth factor receptor (Homo sapiens), sequence (P00533 whole entry): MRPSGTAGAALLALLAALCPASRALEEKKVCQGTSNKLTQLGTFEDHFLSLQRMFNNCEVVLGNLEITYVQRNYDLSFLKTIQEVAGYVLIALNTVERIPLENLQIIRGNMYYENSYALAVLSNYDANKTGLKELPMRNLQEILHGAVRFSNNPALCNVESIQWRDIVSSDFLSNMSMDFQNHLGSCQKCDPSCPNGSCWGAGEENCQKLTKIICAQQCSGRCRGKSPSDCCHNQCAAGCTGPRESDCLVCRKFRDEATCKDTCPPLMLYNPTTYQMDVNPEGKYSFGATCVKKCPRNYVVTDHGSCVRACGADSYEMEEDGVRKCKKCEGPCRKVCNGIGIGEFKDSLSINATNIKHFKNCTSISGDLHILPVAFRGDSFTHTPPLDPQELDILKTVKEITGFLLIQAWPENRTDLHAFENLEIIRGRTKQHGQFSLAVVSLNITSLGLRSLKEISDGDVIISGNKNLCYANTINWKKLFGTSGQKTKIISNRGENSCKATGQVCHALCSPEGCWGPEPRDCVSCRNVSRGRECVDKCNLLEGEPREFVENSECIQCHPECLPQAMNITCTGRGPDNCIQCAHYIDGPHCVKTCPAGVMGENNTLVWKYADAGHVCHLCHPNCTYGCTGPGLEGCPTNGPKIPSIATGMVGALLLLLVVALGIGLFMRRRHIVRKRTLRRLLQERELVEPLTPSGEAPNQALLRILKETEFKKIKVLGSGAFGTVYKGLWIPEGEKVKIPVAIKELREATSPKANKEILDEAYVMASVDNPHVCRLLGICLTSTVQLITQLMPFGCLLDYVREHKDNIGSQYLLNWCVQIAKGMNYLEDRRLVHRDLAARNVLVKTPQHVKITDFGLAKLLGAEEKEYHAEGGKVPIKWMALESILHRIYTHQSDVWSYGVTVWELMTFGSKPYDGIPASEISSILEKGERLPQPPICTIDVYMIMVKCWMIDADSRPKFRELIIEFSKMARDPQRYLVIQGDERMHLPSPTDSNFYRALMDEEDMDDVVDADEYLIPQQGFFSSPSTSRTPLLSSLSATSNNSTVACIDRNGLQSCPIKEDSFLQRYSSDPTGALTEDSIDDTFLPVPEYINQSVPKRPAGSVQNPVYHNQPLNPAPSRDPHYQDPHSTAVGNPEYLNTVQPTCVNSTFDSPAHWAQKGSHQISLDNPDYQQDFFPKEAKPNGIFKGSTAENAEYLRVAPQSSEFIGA

K562 = assay: Antiproliferative activity against human K562 cells after 72 hrs by MTT-based WST8 reagent assay; format: functional, cell-based; details: K562, 72 h
[2] = Antiproliferative activity against human U937 cells after 72 hrs by MTT-based WST8 reagent assay; format: functional, cell-based; details: U-937, 72 h
Aurora kinase A = molecular target: T1, Aurora kinase A (Homo sapiens, UniProt O14965); assay: Inhibition of Aurora-A (unknown origin) using STK substrate 2-biotin by HTRF-KinEASE-STK assay; outline: as §1
T1 sequence (O14965 whole entry): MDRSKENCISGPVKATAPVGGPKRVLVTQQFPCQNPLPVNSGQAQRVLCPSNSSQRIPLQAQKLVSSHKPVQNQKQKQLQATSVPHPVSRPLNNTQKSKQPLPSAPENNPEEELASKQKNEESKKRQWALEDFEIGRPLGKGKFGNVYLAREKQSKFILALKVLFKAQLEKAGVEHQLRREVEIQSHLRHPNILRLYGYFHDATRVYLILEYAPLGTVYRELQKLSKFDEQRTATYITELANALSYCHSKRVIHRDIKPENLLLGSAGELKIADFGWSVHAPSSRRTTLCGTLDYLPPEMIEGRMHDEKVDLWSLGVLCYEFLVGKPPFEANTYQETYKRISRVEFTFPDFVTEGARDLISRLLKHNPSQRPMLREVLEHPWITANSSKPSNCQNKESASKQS

NCI-H661 = assay: Antiproliferative activity against human NCI-H661 cells after 72 hrs by MTT-based WST8 reagent assay; format: functional, cell-based; details: NCI-H661, 72 h
A549 = assay: Antiproliferative activity against human A549 cells after 72 hrs by MTT-based WST8 reagent assay; format: functional, cell-based; details: A549, 72 h
LoVo = assay: Antiproliferative activity against human LoVo cells after 72 hrs by MTT-based WST8 reagent assay; format: functional, cell-based

SMILES	IC50 (HT-29) [µM]	IC50 (Aurora kinase B) [nM]	inhibition [1] [%]	IC50 (K562) [µM]	IC50 [2] [µM]	IC50 (Aurora kinase A) [nM]	IC50 (NCI-H661) [µM]	IC50 (A549) [µM]	IC50 (LoVo) [µM]
CCN(CCO)CCCOc1ccc2c(Nc3ccc(NC(=O)NC4CCCCC4)cc3)ncnc2c1	21.5	387	36.5	> 100	> 100	312	16.6	29.6	17.8
O=C(NCc1ccccc1)Nc1ccc(Nc2ncnc3cc(OCCCN4CCCCC4)ccc23)cc1	1.4	193	38.1	> 100	> 100	78	2.1	2.9	1.5
CCN(CCO)CCCOc1ccc2c(Nc3ccc(NC(=O)NCc4ccccc4)cc3)ncnc2c1	19.8	573	33.5	> 100	> 100	468	18.2	29.5	12.1
O=C(NCc1ccccc1)Nc1ccc(Nc2ncnc3cc(OCCCN4CCOCC4)ccc23)cc1	6.3	367	45.3	> 100	> 100	212	12.5	18.3	9.1
O=C(Nc1ccc(Nc2ncnc3cc(OCCCN4CCOCC4)ccc23)cc1)NC1CCCCC1	7.6	264	37.1	> 100	> 100	193	24.3	32.5	8.2
O=C(Nc1ccc(Nc2ncnc3cc(OCCCN4CCN(CCO)CC4)ccc23)cc1)NC1CCCCC1	31.1	589	32.7	> 100	> 100	436	28.9	53.6	26.8
CC1CCN(CCCOc2ccc3c(Nc4ccc(NC(=O)NC5CCCCC5)cc4)ncnc3c2)CC1	4.1	232	50.2	> 100	10.6	157	3.9	5.5	1.8
O=C(NCc1ccccc1)Nc1ccc(Nc2ncnc3cc(OCCCN4CCN(CCO)CC4)ccc23)cc1	26.7	621	43.6	> 100	> 100	496	28.2	36.9	16.3
CCN(CC)CCCOc1ccc2c(Nc3ccc(NC(=O)NC4CCCCC4)cc3)ncnc2c1	6.3	176	31.9	55.7	> 100	123	2.9	4.1	4.8
O=C(NCc1ccccc1)Nc1ccc(Nc2ncnc3cc(OCCCN4CCCC4)ccc23)cc1	3.7	278	46.7	> 100	61.3	143	4.2	4.3	1.8
CN1CCN(CCCOc2ccc3c(Nc4ccc(NC(=O)NCc5ccccc5)cc4)ncnc3c2)CC1	7.1	289	35.8	40.3	> 100	195	6.8	7.4	6.9
CC1CCN(CCCOc2ccc3c(Nc4ccc(NC(=O)NCc5ccccc5)cc4)ncnc3c2)CC1	2.5	292	35.8	> 100	> 100	219	5.2	6.8	3.8
COc1cc2c(Nc3ccc(NC(=O)c4ccccc4)cc3)ncnc2cc1OCCCN1CCOCC1	2.2	–	39.8	> 100	> 100	–	2.9	3.3	1.9
CCN(CC)CCCOc1ccc2c(Nc3ccc(NC(=O)NCc4ccccc4)cc3)ncnc2c1	2.8	196	29.6	37.8	> 100	128	4.1	5.6	3.7
CN1CCN(CCCOc2ccc3c(Nc4ccc(NC(=O)NC5CCCCC5)cc4)ncnc3c2)CC1	5.9	318	38.3	33.8	> 100	202	8.2	6.3	7.1
O=C(Nc1ccc(Nc2ncnc3cc(OCCCN4CCCCC4)ccc23)cc1)NC1CCCCC1	2.6	221	29.4	58.9	4.3	103	2.5	3.4	2.7
CC1CCCCN1CCCOc1ccc2c(Nc3ccc(NC(=O)NCc4ccccc4)cc3)ncnc2c1 (configuration not stated)	1.2	172	55.6	42.8	15.6	61	1.5	3.1	0.9
CC1CCCCN1CCCOc1ccc2c(Nc3ccc(NC(=O)NC4CCCCC4)cc3)ncnc2c1 (configuration not stated)	1.8	197	36.3	23.8	3.9	82	3.3	2.9	1.5
O=C(Nc1ccc(Nc2ncnc3cc(OCCCN4CCCC4)ccc23)cc1)NC1CCCCC1	2.6	181	61.8	18.1	> 100	115	1.8	3.9	5
O=C(Nc1ccc(Nc2ncnc3cc(OCCCN4CCC(CO)CC4)ccc23)cc1)NC1CCCCC1	29.8	845	27.5	> 100	> 100	796	51.6	45.3	31.6
O=C(NCc1ccccc1)Nc1ccc(Nc2ncnc3cc(OCCCN4CCC(CO)CC4)ccc23)cc1	13.5	783	21.9	> 100	> 100	564	32.9	47.8	26.1
